Bioassay records: PubChem BioAssay, Johns Hopkins Ion Channel Center
Hits are enriched below; roughly 3.5% of the tested compounds scored in any of these assays.
RGS4 pot = RGS4 potentiation or activation; HEK293 M3R/inducible RGS4, carbachol calcium flux Fluo4; stronger effect = lower value; B-score at 10 µM; 310,000 tested, 0.92% active;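 active = B-score of the integrated calcium signal more than 4 SD below the library mean, with starting fluorescence not abnormally high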;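 note: negative B-score means reduced calcium response which marks RGS4 activation or potentiation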
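Also added: carbachol at ECmax as muscarinic agonist stimulus; Assay system: HEK293 cells with stable M3R and inducible RGS4; Timing: overnight RGS4 induction, 30 min dye load 37 °C, 20 min compound RT; Measured by: Fluo4-AM (2 µM) calcium-flux fluorescence, kinetic read.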
RGS4 block = inhibitors of human RGS4. AID 463165. P49798. HEK293 M3R/RGS4 inducible, Fluo-4 calcium flux; stronger effect = higher value; triggered by carbachol at its EC20. B-score at 10 µM. 310,000 tested, 0.45% active;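 active = B-score, a plate-corrected calcium signal, over three deviations above library mean, with baseline fluorescence within five deviations of library mean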;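 note: RGS4 expression induced by doxycycline in cells with stable M3 receptor; B-score is computed from the integrated fluorescence ratio over baseline after carbachol; higher B-score means a larger calcium signal and so more RGS4 inhibition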
Target sequence (P49798 whole entry, looked up): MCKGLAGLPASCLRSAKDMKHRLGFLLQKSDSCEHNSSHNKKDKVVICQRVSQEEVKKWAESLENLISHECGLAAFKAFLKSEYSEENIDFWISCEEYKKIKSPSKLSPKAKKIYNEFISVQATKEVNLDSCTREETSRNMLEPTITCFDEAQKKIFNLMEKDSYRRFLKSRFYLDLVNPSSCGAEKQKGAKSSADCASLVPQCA
MrgX1 ag = agonists of human MrgX1 receptor. Q96LB2. MrgX1-HEK293 cells, Fluo-4 calcium fluorescence, agonist mode; stronger effect = higher value. B-score at 10 µM. 310,000 tested, 0.44% active;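 active = calcium response B-score plate-corrected fluorescence ratio at least 3 library SD, with starting fluorescence B-score inside 5 SD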
Target sequence (Q96LB2 whole entry, looked up): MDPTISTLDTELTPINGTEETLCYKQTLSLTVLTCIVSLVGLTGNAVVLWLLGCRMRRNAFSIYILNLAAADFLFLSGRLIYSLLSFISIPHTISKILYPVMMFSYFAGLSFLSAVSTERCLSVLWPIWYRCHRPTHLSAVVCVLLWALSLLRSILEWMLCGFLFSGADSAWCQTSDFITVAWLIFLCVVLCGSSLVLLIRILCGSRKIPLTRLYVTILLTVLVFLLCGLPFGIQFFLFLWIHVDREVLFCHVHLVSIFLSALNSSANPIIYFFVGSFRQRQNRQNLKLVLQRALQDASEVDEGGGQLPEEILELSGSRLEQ
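Test system: HEK293 cells stably expressing human MrgX1 receptor; Input: fifteen thousand cells per well; Dosing: compound delivered in addition one of three; Schedule: overnight seeding, then 1 h dark dye loading; Technique: Fluo-4 NW calcium fluorescence; Measure: B-scored fluorescence response ratio; Controls: positive and negative controls per plate.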
MrgX1 allo act = allosterically activates human MrgX1 receptor signaling | Q96LB2 | MrgX1-HEK293, Fluo-4 calcium flux, FDSS; stronger effect = higher value | B-score at 10 µM | 310,000 tested, 0.63% active | AID 588675;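 active = plate-corrected calcium response at least 3 library SD above typical, normal starting fluorescence, not activating the receptor alone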;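 note: compound read alongside a low EC10 to EC30 dose of BAM8-22 agonist; peak minus trough fluorescence over baseline measured at the second addition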
MrgX1 antag = blocks BAM8-22 activation of human MrgX1 receptor. B-score at 10 µM. Q96LB2. 310,000 tested, 1.3% active. MRGX1-HEK293 calcium flux, Fluo-4, BAM8-22 antagonism; stronger effect = lower value;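 active = calcium-response B-score plate-corrected more than 3 library SD below zero, starting fluorescence within 5 deviations, no agonist response on first addition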;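 note: peak minus trough fluorescence over baseline after final BAM8-22 challenge near maximal dose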
MrgX1 antag conf = reconfirmed antagonist of human MrgX1 receptor signaling | 2,300 tested, 19% active | remaining BAM8-22 calcium response % of control (stronger effect = lower value), % at 10 µM | MrgX1-HEK293, BAM8-22 calcium flux, Fluo-4; stronger effect = lower value | shares compounds with MrgX1 antag;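 active = remaining agonist calcium response no higher than 100% minus 3 SD of agonist-only control wells, with starting fluorescence near control levels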;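 note: agonist BAM8-22 given at a near maximal EC90 to ECmax level; peak minus minimum fluorescence divided by baseline after agonist addition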
HEK293 Ca flux = activity in parental HEK293 cells lacking MrgX1. shares compounds with MrgX1 antag. Fluo-4 calcium fluorescence, FDSS. fluorescence ratio F(max-min)/F0 at 10 µM. 4,000 tested, 2% active;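 active = duplicate-averaged calcium fluorescence ratio at least three times the standard deviation of buffer wells, a nonspecific response in parental cells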
HEK293 Ca counter = activity in parental HEK293 cells without MrgX1. fluorescence ratio F(max-min)/F0 at 10 µM. parental HEK293 calcium flux, Fluo-4 fluorescence ratio; stronger effect = higher value. shares compounds with MrgX1 antag. 4,000 tested, 0.4% active;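 active = calcium fluorescence ratio, averaged over duplicates, at least 3 SD of the buffer-well ratio, meaning a nonspecific response in receptor-free cells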;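 note: untransfected parental HEK293 lacking MrgX1 used as counterscreen for MrgX1 allosteric activators; fluorescence change taken during the second addition on a kinetic imager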
HEK293 Ca cntr2 = counter-screen for MrgX1 activators: effect in parental HEK293 cells | shares compounds with MrgX1 antag | Fluo-4 calcium fluorescence (FDSS); stronger effect = higher value | fluorescence ratio F(max-min)/F0 at 10 µM | 4,000 tested, 8.7% active | AID 624115;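 active = calcium fluorescence ratio at least three times the spread of buffer wells, meaning a non-specific response in parental cells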
Of the large screens only hits and unclear results are named; the others gave an inactive call (follow-up assays come after a bar, where shown).

COc1ccc(C(=O)NCC(=O)OCC(=O)N2CCC(C)CC2)cc1OC	none
Cc1cc(C)n(CCCNC(=O)c2ccc3c(c2)NC(=O)CS3)n1	MrgX1 antag -8 | MrgX1 antag conf inactive | HEK293 Ca flux inactive | HEK293 Ca counter inactive | HEK293 Ca cntr2 inactive
COc1ccc(-c2oc3ccccc3c2C(=O)OCc2ccc(O)cc2)cc1	none
Cc1ccc(/C=C2\SC(N3CCCC3)=NC2=O)cc1	none
CC1(C)CC(=O)c2c(O)cc(O)cc2O1	none
CCc1noc(C)c1C(=O)Nc1nc(-c2ccc(OC)c(OC)c2)cs1	none
CCN(Cc1cc(OC)c(OC)c(OC)c1)C(=S)Nc1cccc(SC)c1	none
CSc1ccccc1OCc1cc(C(=O)N2CCCC(C)C2)no1 (stereo unspecified)	MrgX1 antag -5.69 | MrgX1 antag conf inactive | HEK293 Ca flux inactive | HEK293 Ca counter inactive | HEK293 Ca cntr2 inactive
CN(C)S(=O)(=O)c1ccc(C(=O)OCC2COC(C)(C)O2)cc1 (stereo unspecified)	none
COc1ccc(-c2csc(NC(=O)c3cc(C)oc3C)n2)cc1OC	MrgX1 antag -4.94 | MrgX1 antag conf 71.1% | HEK293 Ca flux inactive | HEK293 Ca counter inactive | HEK293 Ca cntr2 inactive
Nc1nc(C23CC4CC(CC(Cl)(C4)C2)C3)cs1	none
O=C(Cc1cccs1)NCc1ccc2c(c1)OCO2	MrgX1 antag -8 | MrgX1 antag conf inactive | HEK293 Ca flux inactive | HEK293 Ca counter inactive | HEK293 Ca cntr2 inactive
Cc1ccc(Cn2ccsc2=NC(=O)COC(=O)c2ccc(O)cc2O)cc1	MrgX1 antag -7.74 | MrgX1 antag conf inactive | HEK293 Ca flux inactive | HEK293 Ca counter inactive | HEK293 Ca cntr2 inactive
CCN(CC)c1ccc(C=Nc2ccc(N(C)C)cc2)c(O)c1	MrgX1 antag -4.64 | MrgX1 antag conf 66.3% | HEK293 Ca flux inactive | HEK293 Ca counter inactive | HEK293 Ca cntr2 inactive
CCc1cc(=O)oc2cc(OC(C)=O)cc(OC(C)=O)c12	MrgX1 antag -8.3 | MrgX1 antag conf inactive | HEK293 Ca flux inactive | HEK293 Ca counter inactive | HEK293 Ca cntr2 inactive
N#CC(Cc1ccccc1OC(F)F)c1nc2ccccc2[nH]1 (stereo unspecified)	none
Cc1nn(CCc2nn[nH]n2)c2nc(-c3ccc(C4CCCCC4)cc3)cc(C(F)(F)F)c12	RGS4 pot -8.53, MrgX1 antag -21.3 | MrgX1 antag conf 2.0% | HEK293 Ca flux inactive | HEK293 Ca counter inactive | HEK293 Ca cntr2 83.6
CCOC(=O)c1cc(C)nc(Sc2ccc(C)cc2)c1C#N	none
OC(CCN1CCCCC1)(c1ccccc1)c1ccccc1	MrgX1 antag -7.15 | MrgX1 antag conf inactive | HEK293 Ca flux inactive | HEK293 Ca counter inactive | HEK293 Ca cntr2 inactive
COc1ccccc1NC(=S)NCCc1c[nH]c2ccccc12	MrgX1 antag -5.59 | MrgX1 antag conf inactive | HEK293 Ca flux inactive | HEK293 Ca counter inactive | HEK293 Ca cntr2 inactive
O=C(O)c1cccc(NC(=S)NC(=O)c2ccc(-c3ccc(Cl)cc3)o2)c1	none
O=c1[nH]c2ccc(NC(=S)Nc3ccc(Cl)cc3)cc2[nH]1	none
O=C(O)CCN1C(=O)NC2(CCCC2)C1=O	MrgX1 antag -7.3 | MrgX1 antag conf inactive | HEK293 Ca flux inactive | HEK293 Ca counter inactive | HEK293 Ca cntr2 inactive
CCOC(=O)N1CCC(NC(=O)CN(C)S(=O)(=O)c2cc3c(cc2Cl)NC(=O)CO3)CC1	MrgX1 antag -5.2 | MrgX1 antag conf inactive | HEK293 Ca flux inactive | HEK293 Ca counter inactive | HEK293 Ca cntr2 inactive
CCOc1ccc(CN(CC)C(=O)c2ccc3c(c2)[nH]c(=O)c(=O)n3CC)cc1OC	none
CC(C)=CCc1c(O)c(CC=C(C)C)c2c(c1O)C(=O)CC(c1ccc(O)cc1)O2 (stereo unspecified)	none
Clc1c(Cl)c(Cl)c2n[nH]nc2c1Cl	MrgX1 antag -7 | MrgX1 antag conf inactive | HEK293 Ca flux inactive | HEK293 Ca counter inactive | HEK293 Ca cntr2 inactive
CN(c1ccccc1)S(=O)(=O)c1ccc(NC(=O)c2nc(S(C)(=O)=O)ncc2Cl)cc1	MrgX1 antag -5.7 | MrgX1 antag conf inactive | HEK293 Ca flux inactive | HEK293 Ca counter inactive | HEK293 Ca cntr2 inactive
CCC(C)Sc1nc2c(cnn2-c2ccccc2)c(=O)[nH]1 (stereo unspecified)	MrgX1 antag -4.94 | MrgX1 antag conf inactive | HEK293 Ca flux inactive | HEK293 Ca counter inactive | HEK293 Ca cntr2 inactive
COC(=O)c1ccc(COc2cccc(C)c2C)cc1	none
Cc1cccc(NC(=S)NC2CC3CCCC(C2)N3Cc2ccccc2)c1C (stereo unspecified)	none
O=C1CC[C@@H](C(=O)O)N1	none (no result: RGS4 pot, RGS4 block)
CC(C)(Cc1cc(CC(C)(C)C(=O)O)cc(C(C)(C)C)c1)C(=O)O	MrgX1 antag -7.5 | MrgX1 antag conf inactive | HEK293 Ca flux inactive | HEK293 Ca counter inactive | HEK293 Ca cntr2 inactive
Cc1sc2ncn(CC(=O)N3CCN(c4ccccc4)CC3)c(=O)c2c1S(=O)(=O)N1CCOCC1	none
C#CCNC(=O)C1=C[C@@H](c2ccc(C#C)cc2)C[C@@H](OCc2ccc(CO)cc2)O1	none
COc1ccccc1OCC(=O)Nc1ccc(S(=O)(=O)NC(C)=O)cc1	MrgX1 antag -6.7 | MrgX1 antag conf inactive | HEK293 Ca flux inactive | HEK293 Ca counter inactive | HEK293 Ca cntr2 inactive
Cc1cccc(NC(=O)CSc2nc(N)cc(N)n2)c1	none
CC(NC(=O)c1cccc(S(=O)(=O)N2CCN(Cc3ccccc3)CC2)c1)c1ccc(Br)cc1 (stereo unspecified)	none
Cc1ccc(NS(=O)(=O)c2c(C(=O)N3CCOCC3)c(C)n(C)c2C)cc1C	none
CCOC(=O)N1CCN(C2CC(=O)N(c3ccc(F)cc3)C2=O)CC1 (stereo unspecified)	MrgX1 antag -5.89 | MrgX1 antag conf inactive | HEK293 Ca flux inactive | HEK293 Ca counter inactive | HEK293 Ca cntr2 inactive
COC(=O)CCCNC(=O)c1ccccn1	none
CCOc1ccc(C(=O)NCC(=O)OCc2ccc(F)cc2Cl)cc1	none
O=C(O)c1cc2c([nH]c1=O)CCCC2	none
